Laboratory results as given in ChEMBL document CHEMBL1124084, “Studies on scavengers of active oxygen species. 1. Synthesis and biological activity of 2-O-alkylascorbic acids” (J Med Chem, 1988).

What was measured:
Rattus norvegicus [1] = organism: Rattus norvegicus; experiment: Inhibition of lipid peroxidation was determined with rat brain tissue homogenates; assay type: functional
Outline: (§1)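 Brains excised from male SD rats (12 weeks), exsanguinated under pentobarbital anesthesia; 5% homogenate in phosphate buffer pH 7.4 incubated with test drug 1 h at 37 °C; lipid peroxide quantified by thiobarbituric acid method.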

Rattus norvegicus [2] = organism: Rattus norvegicus; experiment: Antilipid peroxidation was determined; assay type: functional
Outline: (§2)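 Rat brain lipid peroxidation: brains from male SD rats (12 weeks old), exsanguinated under pentobarbital anaesthesia, homogenized to 5% in phosphate buffer pH 7.4. Homogenate incubated with test drug at 37 °C for 1 h. Lipid peroxide quantified by the thiobarbituric acid method.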

[3] = Reducing activity determined by the use of stable radical alpha,alpha-di-phenyl-beta-picrylhydrazyl (DPPH); set-up: concentration or dose not given beside the values
Rattus norvegicus [4] = organism: Rattus norvegicus; experiment: Antilipid peroxidation was measured at 10e-5 M concentration; assay type: functional; outline: as §2
Rattus norvegicus [5] = experiment: Effect of AOS scavenger on arrhythmias induced by ischemia-reperfusion in anesthetized rat measured as ventricular tachycardia (VT), frequency, times at 3 mg/kg; assay type: functional, Cardiac ventricle
Rattus norvegicus [6] = experiment: Effect of AOS scavenger on premeture ventricular complexes PVCs, arrhythmias induced by ischemia-reperfusion in anesthetized rat, duration at 3 mg/kg; assay type: functional, Cardiac ventricle
Rattus norvegicus [7] = experiment: Effect of AOS scavenger on ventricular fibrillation (VF), arrhythmias induced by ischemia-reperfusion in anesthetized rat, incidence at 3 mg/kg; assay type: functional, Cardiac ventricle
Rattus norvegicus [8] = experiment: Effect of AOS scavenger on arrhythmias induced by ischemia-reperfusion in anesthetized rat measured as ventricular tachycardia (VT), incidence at 3 mg/kg; 6/6; assay type: functional, Cardiac ventricle
Rattus norvegicus [9] = organism: Rattus norvegicus; experiment: Reducing activity determined by the use of stable radical alpha,alpha-di-phenyl-beta-picrylhydrazyl (DPPH); assay type: functional, organism-based
Outline: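 Compound mixed with equimolar α,α-diphenyl-β-picrylhydrazyl; absorbance at 517 nm read after 20 min; reducing activity taken as absorbance difference from control.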

Rattus norvegicus [10] = experiment: Effect of AOS scavenger on ventricular fibrillation (VF), arrhythmias induced by ischemia-reperfusion in anesthetized rat, incidence at 3 mg/kg; 6/6; assay type: functional, Cardiac ventricle
Rattus norvegicus [11] = experiment: Effect of AOS scavenger on arrhythmias induced by ischemia-reperfusion in anesthetized rat measured as ventricular tachycardia (VT), duration at 3 mg/kg; assay type: functional, Cardiac ventricle
Rattus norvegicus [12] = experiment: Effect of AOS scavenger on ventricular fibrillation (VF),arrhythmias induced by ischemia-reperfusion in anesthetized rat, duration at 20 mg/kg; assay type: functional, Cardiac ventricle
Outline: (§3)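 Male SD rats (9–13 weeks, 250–370 g) under pentobarbital anesthesia with artificial respiration underwent thoracotomy and LAD coronary occlusion followed by reperfusion. Dosing was oral, 20 mg/kg at 24 h and again 20 mg/kg at 5 min before occlusion. VF and VT incidence, frequency and duration, and mean PVCs/min were recorded at 10 min postreperfusion.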

Rattus norvegicus [13] = experiment: Effect of AOS scavenger on ventricular tachycardia (VT),arrhythmias induced by ischemia-reperfusion in anesthetized rat, duration at 20 mg/kg; assay type: functional, Cardiac ventricle; outline: as §3
Rattus norvegicus [14] = experiment: Effect of AOS scavenger on premeture ventricular complexes PVCs, arrhythmias induced by ischemia-reperfusion in anesthetized rat, duration at 20 mg/kg; PVSc/min; assay type: functional, Cardiac ventricle; outline: as §3
Rattus norvegicus [15] = experiment: Effect of AOS scavenger on ventricular tachycardia (VT),arrhythmias induced by ischemia-reperfusion in anesthetized rat, incidence at 20 mg/kg; 8/8; assay type: functional, Cardiac ventricle; outline: as §3
Rattus norvegicus [16] = experiment: Effect of AOS scavenger on ventricular tachycardia (VT), arrhythmias induced by ischemia-reperfusion in anesthetized rat, frequency, times at 20 mg/kg; assay type: functional, Cardiac ventricle; outline: as §3
Rattus norvegicus [17] = experiment: Effect of AOS scavenger on ventricular fibrillation (VF),arrhythmias induced by ischemia-reperfusion in anesthetized rat, incidence at 20 mg/kg; 4/8; assay type: functional, Cardiac ventricle; outline: as §3
Rattus norvegicus [18] = experiment: Effect of AOS scavenger on ventricular fibrillation (VF), arrhythmias induced by ischemia-reperfusion in anesthetized rat, frequency, times at 20 mg/kg; assay type: functional, Cardiac ventricle; outline: as §3
Rattus norvegicus [19] = experiment: Effect of AOS scavenger on ventricular fibrillation (VF), arrhythmias induced by ischemia-reperfusion in anesthetized rat, duration at 3 mg/kg; assay type: functional, Cardiac ventricle
Rattus norvegicus [20] = experiment: Effect of AOS scavenger on ventricular tachycardia (VT), arrhythmias induced by ischemia-reperfusion in anesthetized rat, duration at 3 mg/kg; assay type: functional, Cardiac ventricle
Rattus norvegicus [21] = experiment: Effect of AOS scavenger on ventricular tachycardia (VT), arrhythmias induced by ischemia-reperfusion in anesthetized rat, frequency, times at 3 mg/kg; assay type: functional, Cardiac ventricle
Rattus norvegicus [22] = experiment: Effect of AOS scavenger on ventricular tachycardia (VT), arrhythmias induced by ischemia-reperfusion in anesthetized rat, incidence at 3 mg/kg; 8/10; assay type: functional, Cardiac ventricle
Rattus norvegicus [23] = experiment: Effect of AOS scavenger on ventricular fibrillation (VF), arrhythmias induced by ischemia-reperfusion in anesthetized rat, incidence at 3 mg/kg; 8/10; assay type: functional, Cardiac ventricle
Rattus norvegicus [24] = experiment: Effect of AOS scavenger on ventricular fibrillation (VF), arrhythmias induced by ischemia-reperfusion in anesthetized rat, frequency, times at 3 mg/kg; assay type: functional, Cardiac ventricle
Rattus norvegicus [25] = experiment: Effect of AOS scavenger on ventricular tachycardia (VT),arrhythmias induced by ischemia-reperfusion in anesthetized rat incidence at 10 mg/kg; 4/5; assay type: functional, Cardiac ventricle
Rattus norvegicus [26] = experiment: Effect of AOS scavenger on ventricular fibrillation (VF), arrhythmias induced by ischemia-reperfusion in anesthetized rat, duration at 10 mg/kg; assay type: functional, Cardiac ventricle
Rattus norvegicus [27] = organism: Rattus norvegicus; experiment: Inhibition of lipid peroxidation was determined with rat brain tissue homogenates.; assay type: functional; outline: as §1
Rattus norvegicus [28] = experiment: Effect of AOS scavenger on premeture ventricular complexes PVCs, arrhythmias induced by ischemia-reperfusion in anesthetized rat, duration at 10 mg/kg; assay type: functional, Cardiac ventricle; conditions: 10 mg/kg
Rattus norvegicus [29] = experiment: Effect of AOS scavenger on ventricular fibrillation (VF), arrhythmias induced by ischemia-reperfusion in anesthetized rat, frequency, times at 10 mg/kg; assay type: functional, Cardiac ventricle; conditions: 10 mg/kg
Rattus norvegicus [30] = experiment: Effect of AOS scavenger on ventricular tachycardia (VT), arrhythmias induced by ischemia-reperfusion in anesthetized rat, frequency, times at 10 mg/kg; assay type: functional, Cardiac ventricle
Rattus norvegicus [31] = experiment: Effect of AOS scavenger on ventricular fibrillation (VF),arrhythmias induced by ischemia-reperfusion in anesthetized rat, incidence at 10 mg/kg; 5/5; assay type: functional, Cardiac ventricle
Rattus norvegicus [32] = experiment: Effect of AOS scavenger on ventricular tachycardia (VT),arrhythmias induced by ischemia-reperfusion in anesthetized rat, duration at 10 mg/kg; assay type: functional, Cardiac ventricle; conditions: 10 mg/kg

Work on `CCCCCCCCCCCCOC1=C(O)OC(C(O)CO)C1=O` (stereo not drawn) yielded an IC50 (Rattus norvegicus [1]) of 5.4 µM and an Antilipid peroxidation (Rattus norvegicus [2]) of 67.4%.
For `CCCCCCCCOC1=C(O)OC(C(O)CO)C1=O` (stereo not drawn), the Reducing activity [3] was 93.9% and the Antilipid peroxidation (Rattus norvegicus [4]) was 1.6%.
`CCCCCCCCCCCCCCCCCCOC1=C(O)OC(C2COC(C)(C)O2)C1=O` (stereo not drawn) gave an IC50 (Rattus norvegicus [1]) of 2.4 µM and an Antilipid peroxidation (Rattus norvegicus [4]) of 58.5%.
Work on `CCCCCCCCCCOC1=C(O)OC(C(O)CO)C1=O` (stereo not drawn) yielded an IC50 (Rattus norvegicus [1]) of 13 µM and an Antilipid peroxidation (Rattus norvegicus [2]) of 42.5%.
In the case of `O=C1O[C@H]([C@@H](O)CO)C(O)=C1O` [ASCORBIC ACID], the Frequency (Rattus norvegicus [5]) is reported as 3.7, the Activity (Rattus norvegicus [6]) is reported as 7.4 min and the Duration (Rattus norvegicus [7]) is reported as 41.4 s. For the same compound, the Frequency (Rattus norvegicus [7]) was 4, the Incidence (Rattus norvegicus [8]) was 6 N and the Reducing activity (Rattus norvegicus [9]) was 93.4%. For the same compound, the Incidence (Rattus norvegicus [10]) was 6 N, the Duration (Rattus norvegicus [11]) was 8.2 s and the Antilipid peroxidation (Rattus norvegicus [2]) was -71%.
Compound `CCCCCCCCCCCOC1=C(O)OC(C(O)CO)C1=O` (stereo not drawn) has an IC50 (Rattus norvegicus [1]) of 13 µM, a Reducing activity [3] of 94.6% and an Antilipid peroxidation (Rattus norvegicus [2]) of 43.4%.
`CCCCCCCCCCCCCCCCCCOC1=C(O)[C@@H](C(O)CO)OC1=O` (stereo in doubt; 8) [listing 1 of 2 here] showed an Antilipid peroxidation (Rattus norvegicus [2]) of 44.7%.
Compound `Oc1ncnc2[nH]ncc12` [ALLOPURINOL] has a Duration (Rattus norvegicus [12]) of 1.3 s, a Duration (Rattus norvegicus [13]) of 5.9 s and an Activity (Rattus norvegicus [14]) of 2.7 min. It also gave an Incidence (Rattus norvegicus [15]) of 8 N, a Frequency (Rattus norvegicus [16]) of 3.1 and an Incidence (Rattus norvegicus [17]) of 4 N. The Frequency (Rattus norvegicus [18]) was 0.9.
`Cc1c(C)c2c(c(C)c1O)CC[C@@](C)(CCC[C@H](C)CCC[C@H](C)CCCC(C)C)O2` [ALPHA-TOCOPHEROL] gave an Activity (Rattus norvegicus [6]) of 23.3 min, a Reducing activity [3] of 72% and a Duration (Rattus norvegicus [19]) of 111.1 s. The Duration (Rattus norvegicus [20]) was 7.4 s, the Frequency (Rattus norvegicus [21]) was 3.1 and the Antilipid peroxidation (Rattus norvegicus [2]) was 52%. For the same compound, the Incidence (Rattus norvegicus [22]) was 8 N, the Incidence (Rattus norvegicus [23]) was 8 N and the Frequency (Rattus norvegicus [24]) was 2.1.
`CCCCCCCCCCCCCCCCCOC1=C(O)OC(C(O)CO)C1=O` (stereo not drawn) showed an IC50 (Rattus norvegicus [1]) of 11 µM and an Antilipid peroxidation (Rattus norvegicus [2]) of 48.8%.
In the case of `CCCCCCCCCCCCCCCCCCOC1=C(O)[C@@H](C(O)CO)OC1=O` (stereo in doubt; 8) [listing 2 of 2 here], the Incidence (Rattus norvegicus [25]) is reported as 4 N, the Duration (Rattus norvegicus [26]) is reported as 122.4 s and the IC50 (Rattus norvegicus [27]) is reported as 9.8 µM. For the same compound, the PVCs (Rattus norvegicus [28]) was < 4 PVCs/min, the Frequency (Rattus norvegicus [29]) was 1.6 and the Frequency (Rattus norvegicus [30]) was 3.8. It also gave an Incidence (Rattus norvegicus [31]) of 5 N and a Duration (Rattus norvegicus [32]) of 11.8 s.
Compound `CCCCCCOc1ccc(COC2=C(O)OC(C(O)CO)C2=O)cc1` (stereo not drawn) has an Antilipid peroxidation (Rattus norvegicus [2]) of 38.8%.
